Screening data from PubChem.
Only some compounds are listed: those with a hit (about 2% of all), similar ones and a draw of the others.
CaV13 ICDI inh: Disruptors of the CACNA1D IQ motif to Ca2+-dependent inactivation inhibitor domain association, primary screening, Förster resonance energy transfer in intact living … | HEK cells, CFP/YFP FRET ICDI-IQ, plate reader, 10 min; percent FRET-ratio fall versus neutral wells | inhibition, % at 12.3 µM | 0.098% of 340,000 active | AID 743397;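 active = mean replicate inhibition of at least 30% and at least 1% of replicates passing that level; inconclusive = only one of the two criteria is met; inactive = neither criterion is met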;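 note: 0% = median of the neutral control wells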
Casp6 inh: blocks human caspase-6 cleavage activity; 0.53% of 350,000 active; AID 686996; purified caspase-6, Z-VEID-R110 cleavage fluorescence; P55212; inhibition, % at 12.5 µM;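 active = mean inhibition across replicates at least about 35%, with every replicate also reaching that limit, limit read from the data; inconclusive = only one of the two criteria met; inactive = neither criterion met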;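 note: 0% = median of neutral control wells and 100% = no fluorescence left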
Target sequence (P55212 24-179 limits assumed): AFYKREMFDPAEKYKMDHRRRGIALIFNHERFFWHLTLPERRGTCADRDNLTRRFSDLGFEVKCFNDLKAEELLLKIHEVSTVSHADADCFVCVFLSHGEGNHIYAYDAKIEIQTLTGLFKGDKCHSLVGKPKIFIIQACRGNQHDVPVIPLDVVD
Target sequence (P55212 194-293 limits assumed): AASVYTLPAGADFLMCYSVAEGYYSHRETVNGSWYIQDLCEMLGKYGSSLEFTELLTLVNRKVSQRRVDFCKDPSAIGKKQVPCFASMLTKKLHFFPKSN
FN deposit inh: fibronectin deposition inhibition. 0.086% of 350,000 active. inhibition, % at 12.6 µM. AH1F fibroblasts, Alexa488-fibronectin deposition fluorescence, overnight;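 active = mean inhibition across replicates of 30% or more, regardless of how many single replicates reach that level; inconclusive = mean under 30% yet at least half of replicates reach 30%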;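 note: positive control wells lacked labelled fibronectin entirely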
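Assay system: AH1F fibroblasts / Quantity: 10000 cells per well / Medium: DMEM plus 2% serum, read in PBS / Reagent: labelled fibronectin 24 nM / Dosing: single dose, pinned / Times: 1 h cell attachment, overnight exposure to compound and label / Signal: fluorescence, ex 485 nm, em 525 nm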
Xi reactivation: reactivates the inactive X chromosome in mouse fibroblasts; activation, % at 7.58 µM; AID 743238; XiGFP mouse fibroblasts, % GFP-positive cells imaging, 3 d; cells co-treated with 5-aza-dC sensitizer; scaled so ellipticine positive control = 100%; 0.055% of 360,000 active;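 active = mean normalized replicate activation at least 10% and every replicate at or above 10%; inconclusive = only one of the two criteria met; inactive = mean below 10% and not all replicates reach 10%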;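 note: 0% = median of on-plate neutral control wells and 100% = ellipticine 6 µM median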
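System: 68-5-11 XiGFP fibroblast line; Timing: 3 days compound exposure; Compound dosing: one concentration, pinned; Benchmarks: positive control ellipticine, 6 µM final; Buffer or medium: DMEM containing 5-aza-dC.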
DENV2 CPE rescue: DENV2-induced cell death inhibition; DENV2-infected cells, cytopathic effect rescue, plate reader; CPE inhibition, % at 9.99 µM; 1.7% of 350,000 active; AID 651640; in the data active = CPE inhibition above about 20%, passing the limit was not always enough; inconclusive = no clear call, values can overlap the other calls; tested in BHK-21 cells;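 note: 0% = median of neutral control wells and 100% = median of positive control wells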
An asterisk follows results filed as active; ? = inconclusive; nt = no result shown; ! = not active in a repeat.

SMILES	CaV13 ICDI inh	Casp6 inh	FN deposit inh	Xi reactivation	DENV2 CPE rescue
Cn1c(=N)c(S(=O)(=O)c2ccccc2)cc2c(=O)n3ccccc3nc21	34.5*	nt	nt	nt	nt
C[C@H](CO)N1C[C@H](C)[C@H](CN(C)S(=O)(=O)c2ccccc2)OCc2cnnn2CCCC1=O	-5.0	-0.5	0.8	0.1	28.1*!
CCS(=O)(=O)Nc1ccc2c(c1)C(=O)N(C)[C@H]1CC[C@H](CC(=O)NCCCN3CCOCC3)O[C@H]1CO2	nt	39.4*	9.0	0.0	?
CC(C)C#Cc1ccc2c(c1)O[C@H](CN(C)S(=O)(=O)c1cn(C)cn1)[C@@H](C)CN([C@@H](C)CO)S2(=O)=O	nt	-3.7	-5.7	0.2	-2.3
COc1ccccc1NC(=O)N1CC(=O)N2[C@H](C1)[C@@H](c1ccc(C#Cc3ccc(F)cc3)cc1)[C@@H]2CO	nt	0.4	nt	0.0	68.6*
Nc1c2c(=O)[nH]c(O)cc2nn1-c1ccccc1	-7.3	39.8*	6.0	0.3	-5.7
Cc1ccc(OCCOCCN2CCCC2)c(Br)c1	-2.1	-24.5	-1.5	0.0	43.7*
C[C@@H]1CCCCO[C@@H](CN(C)C(=O)Cc2ccccc2)[C@H](C)CN([C@@H](C)CO)C(=O)c2cc(NC(=O)c3ccncc3)ccc2O1	nt	2.3	nt	0.0	-5.1
NC(Cc1ccc(F)cc1)c1csc(Nc2cc(NCc3ccco3)ncn2)n1 (stereo not drawn)	-4.5	1.6	nt	0.2	12.9
CCCN1C[C@H](C)[C@@H](OC)CN(C)C(=O)c2cc(NC(=O)Nc3c(C)noc3C)ccc2OC[C@H]1C	nt	2.5	-19.9	-0.4	1.1
Cc1cc(C(=O)Nc2ccc3c(c2)C(=O)N(C)[C@H]2CC[C@H](CC(=O)N[C@@H](C)c4ccccc4)O[C@H]2CO3)no1	nt	0.5	0.2	0.3	-6.8
CO[C@H]1CN(C)C(=O)c2cc(NC(=O)Nc3ccccc3Cl)ccc2OC[C@H](C)NC[C@@H]1C	nt	0.8	3.6	0.4	-3.2
C[C@H]1CN([C@@H](C)CO)C(=O)c2c(c3ccccc3n2C)-c2ccccc2CO[C@H]1CN(C)Cc1ccc2c(c1)OCCN2C	nt	1.0	5.8	0.4	-0.3
C[C@H](CO)N1C[C@H](C)[C@H](CN(C)Cc2ccccc2C(F)(F)F)OCc2ccccc2-c2c(n(C)c3ccccc23)C1=O	nt	1.3	18.1	-0.3	26.4*
CC1(C(=O)NCc2ccccc2)CN(S(C)(=O)=O)CC(=O)N1Cc1ccc2c(c1)OCO2 (stereo not drawn)	-17.0	-0.2	5.6	0.1	0.8
O=C(CN1C(=O)NC2(CCCCC2)C1=O)Nc1cccc(S(=O)(=O)N2CCCC2)c1	-2.5	5.4	2.5	0.1	?
C[C@@H]1CCCCO[C@@H](CN(C)C(=O)CCCN(C)C)[C@@H](C)CN([C@H](C)CO)C(=O)c2cc(NC(=O)Cc3ccccc3)ccc2O1	nt	5.9	-7.5	-0.1	141.9*
C[C@@H]1CN([C@@H](C)CO)S(=O)(=O)c2ccc(-c3cccnc3)cc2O[C@H]1CN(C)C(=O)C1CC1	nt	nt	nt	0.4	nt
CN(C)CC(=O)N1[C@@H]2Cn3c(cccc3=O)[C@H]1[C@@H](C(=O)NCc1ccccc1)[C@@H]2CO	nt	-0.7	nt	0.0	5.0
O=C(Nc1cc(F)ccc1F)N1CC(=O)N2[C@H](C1)[C@@H](c1ccc(-c3cccc(F)c3)cc1)[C@@H]2CO	nt	-1.7	nt	0.1	-6.7
CCOc1ccc(/C=C2\SC(=S)N(CCC(=O)Nc3ccc(C(=O)O)cc3)C2=O)cc1	-6.2	-0.3	-8.5	0.2	9.6
CCOc1ccc(NC(=O)Cc2ccc(S(=O)(=O)N3CCOCC3)s2)cc1OCC	-2.4	-0.3	2.6	0.0	64.8*
O=C1Nc2ccc(C(=O)O)c(O)c2C1=O	-4.0	39.5*	15.3	0.0	0.0
COC(=O)C1=C(C)N(Cc2ccccc2C(F)(F)F)C(=NCc2ccc(C(F)(F)F)cc2)NC1c1ccc(Cl)cc1 (stereo not drawn)	-2.5	-2.1	-6.5	0.0	24.9*
O=C(c1ccccc1)N1CC2(C1)[C@@H](c1ccccc1)[C@@H](CO)N2CC1CC1	nt	-1.4	nt	0.0	21.4*
SMILES	CaV13 ICDI inh	Casp6 inh	FN deposit inh	Xi reactivation	DENV2 CPE rescue
CCCCCn1nnnc1-c1nc2cc(C)c(C)cc2[nH]c1=O	-7.1	42.2*	3.8	0.2	1.5
O=C1[C@H](Cc2ccc(C(F)(F)F)cc2)CCn2cc(nn2)COC[C@@H]2CCCCN12	nt	nt	7.2	0.3	nt
CN1C(=O)c2cc(NC(=O)Nc3ccccc3F)ccc2OC[C@H]2O[C@@H](CC(=O)NCc3ccc(-c4ccccc4)cc3)CC[C@H]21	nt	0.3	-8.7	0.1	48.3*
O=C(Cc1ccc(NC(=O)C2CCCN(C(=O)C3CC3)C2)cc1)Nc1cccc(C(=O)N2CCCC2)c1 (stereo not drawn)	-9.2	5.5	3.5	-0.1	62.1*
COc1ccc2c3c([nH]c2c1)[C@@H](CO)N(Cc1ccccc1Cl)CC31CN(C(=O)C2CC2)C1	nt	-0.6	-1.9	0.0	23.2*
COc1ccc(C(=O)C2CCCN(Cc3cc(C)c(O)c(C)c3)C2)c(OC)c1 (stereo not drawn)	-4.9	-0.9	3.0	-0.1	7.0
CC(C)c1ccccc1OCCCCN1CCCCC1	-3.9	-7.4	10.1	-0.1	29.9*
CC(C)CC#Cc1ccc([C@@H]2[C@H]3CN(S(C)(=O)=O)CC(=O)N3[C@H]2CO)cc1	nt	nt	nt	0.0	nt
CC(C)NC(=O)N1CC(=O)N2[C@H](CO)[C@H](c3ccc(C#CCN(C)C)cc3)[C@@H]2C1	nt	-18.1	nt	0.0	23.2*
O=C(Cc1ccc(S(=O)(=O)N2CCOCC2)s1)NCC(=O)Nc1ccccc1Br	-6.1	3.4	-2.1	0.0	126.3*
Cc1noc(C)c1S(=O)(=O)N(C)C[C@@H]1Oc2ccc(NS(=O)(=O)c3cn(C)cn3)cc2CC(=O)N([C@@H](C)CO)C[C@H]1C	nt	-1.6	-1.7	-0.6	nt
O=C(Nc1cc(F)ccc1F)N[C@@H]1CC[C@H](CCNC(=O)c2cnccn2)O[C@@H]1CO	nt	-3.8	-1.2	-0.4	34.4*
C=CCC[C@@H](Cc1ccc(F)cc1)C(=O)OC[C@H]1CCCN1C(=O)[C@@H](CC=C)CC(=O)N[C@H](CO)Cc1ccccc1	-10.1	5.9	-4.2	0.2	-2.6
Cc1ccc(NC(=O)CCN2CCN(CCO)CC2)cc1Br	3.2	-19.6	10.5	0.5	20.4*
C[C@H]1CN([C@@H](C)CO)C(=O)Cc2cc(NS(=O)(=O)c3cn(C)cn3)ccc2O[C@@H]1CN(C)Cc1ccc(C(=O)Nc2ccccc2N)cc1	nt	0.3	-14.8	-0.3	21.3*
CCOc1ccc(/C=C2\SC(=S)N(CCC(=O)Nc3cccc(C(=O)O)c3)C2=O)cc1	-3.6	1.3	1.4	0.1	31.9*
COCC(=O)N(C)C[C@H]1Oc2ncc(C#Cc3ccc(OC)cc3)cc2C(=O)N([C@H](C)CO)C[C@@H]1C	nt	1.2	nt	-1.2	-10.9
